{"source": "ChEMBL document CHEMBL1127060", "about": "(1993)", "key": {"Oryctolagus cuniculus [1]": {"species": "Oryctolagus cuniculus", "assay": "Tested for contraction of rabbit saphenous artery produced by 1 uM alpha,beta-MeATP at 37 degree C; Not active", "type": "functional"}, "[2]": {"assay": "Agonism at turkey erythrocyte P2Y receptor.", "type": "functional, Meleagris gallopavo", "how_it_was_run": "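Turkey erythrocytes labeled 18–24 h at 37 °C with 2-[3H]myo-inositol in inositol-free DMEM; ghosts made by hypotonic lysis (5 mM Na phosphate pH 7.4, 5 mM MgCl2, 1 mM EGTA). PLC assay: ~175 μg protein ghosts, 1 μM GTPγS, Hepes pH 7.0 medium with 424 μM CaCl2, 2 mM EGTA; 5 min, 30 °C; total [3H]inositol phosphates by anion exchange; K0.5 averaged from 3–8 curves.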"}, "Oryctolagus cuniculus [3]": {"species": "Oryctolagus cuniculus", "assay": "Tested for relaxation of carbachol-contracted rabbit mesenteric artery at 37 degree C; Less potent than or equal 2MeSATP", "type": "functional"}, "Cavia porcellus [4]": {"species": "Cavia porcellus", "assay": "Tested for contraction of guinea pig isolated urinary bladder detrusor muscle at 37 degree C; Less potent than or equal to ATP", "type": "functional", "settings": "Muscle tissue"}, "Cavia porcellus [5]": {"species": "Cavia porcellus", "assay": "Tested for relaxation of carbachol-contracted guinea pig taenia coli at 37 degree C; Potency equal to ATP", "type": "functional"}, "Oryctolagus cuniculus [6]": {"species": "Oryctolagus cuniculus", "assay": "Tested for relaxation of carbachol-contracted rabbit aorta at 37 degree C; More potent than or equal to 2MeSATP", "type": "functional"}, "Cavia porcellus [7]": {"species": "Cavia porcellus", "assay": "Tested for contraction of guinea pig vas deferens at 37 degree C; Less potent than or equal to ATP", "type": "functional"}}, "note": "Active and inactive are the calls of the source. No cut-off for these calls is given here."}
{"smiles": "Nc1nc(SCCc2ccc([N+](=O)[O-])cc2)nc2c1ncn2C1O[C@H](COP(=O)(O)O)[C@@H](O)[C@H]1O", "note": "(some centres not stated)", "values": [{"measurement": "Relative activity", "setting": "Oryctolagus cuniculus [1]", "result": "inactive"}, {"measurement": "K 0.5", "setting": "[2]", "result": 3000, "unit": "nM"}, {"measurement": "Relative activity", "setting": "Oryctolagus cuniculus [3]", "result": 5.4}, {"measurement": "Relative activity", "setting": "Cavia porcellus [4]", "result": "Partially active"}, {"measurement": "Relative activity", "setting": "Cavia porcellus [5]", "result": 6.5}, {"measurement": "Relative activity", "setting": "Oryctolagus cuniculus [6]", "result": 6.1}, {"measurement": "Relative activity", "setting": "Cavia porcellus [7]", "result": "Partially active"}]}
